Read-outs that look alike come from different tables or passages of the source.
Legend:
[1] = assay type: in vivo, BALB/c mice; conditions: for clearance: CL
[2] = Plasma protein binding by rapid equilibrium dialysis; assay type: in vitro ADME; conditions: BALB/c, mouse
In short: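 Rapid equilibrium dialysis: freshly spiked BALB/c mouse plasma against PBS, 37 °C for 24 h. Test compound at 300–100,000 ng/mL with <0.1% final organic solvent, triplicate. Fraction unbound in plasma determined from chamber concentrations.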

[3] = clinical; cited from earlier work
[4] = test system: breast cancer resistance protein (Bcrp/Abcg2); conditions: on the BBB; cited from earlier work
[5] = test system: P-glycoprotein (P-gp/Mdr1); conditions: on the BBB; cited from earlier work
[6] = clinical; cited from earlier work; remark: listed apart in the source
[7] = BALB/c, mouse, bone marrow, iv, 20 mg/kg
[8] = BALB/c, mouse, brain, iv, 20 mg/kg
[9] = BALB/c, mouse, draining lymph node, iv, 20 mg/kg
[10] = BALB/c, mouse, esophagus, iv, 20 mg/kg
[11] = BALB/c, mouse, fat, iv, 20 mg/kg
[12] = BALB/c, mouse, heart, iv, 20 mg/kg
[13] = BALB/c, mouse, kidney, iv, 20 mg/kg
[14] = BALB/c, mouse, liver, iv, 20 mg/kg
[15] = BALB/c, mouse, lung, iv, 20 mg/kg
[16] = BALB/c, mouse, non-draining lymph node, iv, 20 mg/kg
[17] = BALB/c, mouse, plasma, iv, 20 mg/kg
[18] = BALB/c, mouse, red blood cells (RBC), iv, 20 mg/kg
[19] = BALB/c, mouse, skeletal muscle, iv, 20 mg/kg
[20] = BALB/c, mouse, small intestine, iv, 20 mg/kg
[21] = BALB/c, mouse, spinal cord, iv, 20 mg/kg
[22] = BALB/c, mouse, spleen, iv, 20 mg/kg
[23] = BALB/c, mouse, thymus, iv, 20 mg/kg
[24] = BALB/c, mouse, tumor (CT26), iv, 20 mg/kg
[25] = plasma, 20 mg/kg IV-ext, tumor-bearing mice
[26] = unchanged drug, 20 mg/kg IV-ext, tumor-bearing mice

Work on `CNCc1ccc(-c2cc(-c3nc(-c4ccc(S(=O)(=O)C(C)C)cc4)cnc3N)on2)cc1` [berzosertib] yielded an AUC(0-inf) [1, 7] of 1110 µg·h/mL, a Cmax [1, 7] of 164000 ng/mL and a Kp [1, 7] of 74.5. The Tmax [1, 7] was 60 min, the AUC(0-t) ([1]; BALB/c, mouse, bone marrow, iv, 20 mg/kg, AUC0-t, 20 mg/kg IV, 0–1440 min) was 1060 µg·h/mL and the AUC(0-inf) [1, 8] was 4.52 µg·h/mL. It also gave a Cmax [1, 8] of 627 ng/mL, a Kp [1, 8] of 0.297 and a Tmax [1, 8] of 15 min. It also gave an AUC(0-t) ([1]; BALB/c, mouse, brain, iv, 20 mg/kg, AUC0-t, 20 mg/kg IV, 0–1440 min) of 4.23 µg·h/mL, an AUC(0-inf) [1, 9] of 87 µg·h/mL and a Cmax [1, 9] of 12900 ng/mL. It also gave a Kp [1, 9] of 5.7, a Tmax [1, 9] of 60 min and an AUC(0-t) ([1]; BALB/c, mouse, draining lymph node, iv, 20 mg/kg, AUC0-t, 20 mg/kg IV, 0–1440 min) of 80.3 µg·h/mL. For the same compound, the AUC(0-inf) [1, 10] was 46.7 µg·h/mL, the Cmax [1, 10] was 12100 ng/mL and the Kp [1, 10] was 3.07. The Tmax [1, 10] was 30 min, the AUC(0-t) ([1]; BALB/c, mouse, esophagus, iv, 20 mg/kg, AUC0-t, 20 mg/kg IV, 0–1440 min) was 43.6 µg·h/mL and the AUC(0-inf) [1, 11] was 25.2 µg·h/mL. For the same compound, the Cmax [1, 11] was 4280 ng/mL, the Kp [1, 11] was 1.59 and the Tmax [1, 11] was 5 min. It also gave an AUC(0-t) ([1]; BALB/c, mouse, fat, iv, 20 mg/kg, AUC0-t, 20 mg/kg IV, 0–1440 min) of 22.6 µg·h/mL, an AUC(0-inf) [1, 12] of 86.5 µg·h/mL and a Cmax [1, 12] of 31600 ng/mL. For the same compound, the Kp [1, 12] was 5.64, the Tmax [1, 12] was 5 min and the AUC(0-t) ([1]; BALB/c, mouse, heart, iv, 20 mg/kg, AUC0-t, 20 mg/kg IV, 0–1440 min) was 81.2 µg·h/mL. For the same compound, the AUC(0-inf) [1, 13] was 873 µg·h/mL, the Cmax [1, 13] was 117000 ng/mL and the Kp [1, 13] was 57.7. The Tmax [1, 13] was 5 min, the AUC(0-t) ([1]; BALB/c, mouse, kidney, iv, 20 mg/kg, AUC0-t, 20 mg/kg IV, 0–1440 min) was 821 µg·h/mL and the AUC(0-inf) [1, 14] was 387 µg·h/mL. The Cmax [1, 14] was 79800 ng/mL, the Kp [1, 14] was 25.5 and the Tmax [1, 14] was 5 min. For the same compound, the AUC(0-t) ([1]; BALB/c, mouse, liver, iv, 20 mg/kg, AUC0-t, 20 mg/kg IV, 0–1440 min) was 363 µg·h/mL, the AUC(0-inf) [1, 15] was 216 µg·h/mL and the Cmax [1, 15] was 45200 ng/mL. It also gave a Kp [1, 15] of 13.9, a Tmax [1, 15] of 5 min and an AUC(0-t) ([1]; BALB/c, mouse, lung, iv, 20 mg/kg, AUC0-t, 20 mg/kg IV, 0–1440 min) of 198 µg·h/mL. For the same compound, the AUC(0-inf) [1, 16] was 116 µg·h/mL, the Cmax [1, 16] was 20700 ng/mL and the Kp [1, 16] was 7.79. The Tmax [1, 16] was 30 min, the AUC(0-t) ([1]; BALB/c, mouse, non-draining lymph node, iv, 20 mg/kg, AUC0-t, 20 mg/kg IV, 0–1440 min) was 111 µg·h/mL and the AUC(0-inf) [1, 17] was 15.1 µg·h/mL. For the same compound, the Cmax [1, 17] was 13300 ng/mL, the Kp [1, 17] was 1 and the Tmax [1, 17] was 5 min. For the same compound, the Vd [1, 17] was 11.7 L/kg, the half-life [1, 17] was 367 min and the AUC(0-t) ([1]; BALB/c, mouse, plasma, iv, 20 mg/kg, AUC0-t, 20 mg/kg IV-ext, tumor-bearing mice) was 14.2 µg·h/mL. For the same compound, the AUC(0-t) ([1]; BALB/c, mouse, plasma, iv, 20 mg/kg, AUC0-t, 20 mg/kg IV, 0–1440 min) was 14.2 µg·h/mL, the AUC(0-t) ([1]; BALB/c, mouse, plasma, iv, 20 mg/kg, AUC0–360, plasma, 20 mg/kg IV-ext, tumor-bearing mice) was 9.85 µg·h/mL and the clearance ([1]; BALB/c, mouse, plasma, iv, 20 mg/kg, calculated using AUC0-∞, 20 mg/kg IV-ext, tumor-bearing mice) was 22.1 mL/min/kg. For the same compound, the clearance ([1]; BALB/c, mouse, plasma, iv, 20 mg/kg, calculated using AUC0–360, 20 mg/kg IV-ext, tumor-bearing mice) was 33.8 mL/min/kg, the AUC(0-inf) [1, 18] was 5.87 µg·h/mL and the Cmax [1, 18] was 1690 ng/mL. It also gave a Kp [1, 18] of 0.389, a Tmax [1, 18] of 5 min and an AUC(0-t) ([1]; BALB/c, mouse, red blood cells (RBC), iv, 20 mg/kg, AUC0-t, RBC, 20 mg/kg IV, 0–1440 min) of 5.53 µg·h/mL. The AUC(0-inf) [1, 19] was 41.7 µg·h/mL, the Cmax [1, 19] was 9950 ng/mL and the Kp [1, 19] was 2.77. For the same compound, the Tmax [1, 19] was 15 min, the AUC(0-t) ([1]; BALB/c, mouse, skeletal muscle, iv, 20 mg/kg, AUC0-t, Sk. Muscle, 20 mg/kg IV, 0–1440 min) was 39.4 µg·h/mL and the AUC(0-inf) [1, 20] was 209 µg·h/mL. It also gave a Cmax [1, 20] of 31300 ng/mL, a Kp [1, 20] of 12.7 and a Tmax [1, 20] of 15 min. The AUC(0-t) ([1]; BALB/c, mouse, small intestine, iv, 20 mg/kg, AUC0-t, 20 mg/kg IV, 0–1440 min) was 181 µg·h/mL, the AUC(0-inf) [1, 21] was 2.15 µg·h/mL and the Cmax [1, 21] was 307 ng/mL. The Kp [1, 21] was 0.14, the Tmax [1, 21] was 15 min and the AUC(0-t) ([1]; BALB/c, mouse, spinal cord, iv, 20 mg/kg, AUC0-t, 20 mg/kg IV, 0–1440 min) was 2 µg·h/mL. For the same compound, the AUC(0-inf) [1, 22] was 306 µg·h/mL, the Cmax [1, 22] was 39000 ng/mL and the Kp [1, 22] was 20.6. For the same compound, the Tmax [1, 22] was 120 min, the AUC(0-t) ([1]; BALB/c, mouse, spleen, iv, 20 mg/kg, AUC0-t, 20 mg/kg IV, 0–1440 min) was 293 µg·h/mL and the AUC(0-inf) [1, 23] was 92.9 µg·h/mL. The Cmax [1, 23] was 13500 ng/mL, the Kp [1, 23] was 5.94 and the Tmax [1, 23] was 30 min. The AUC(0-t) ([1]; BALB/c, mouse, thymus, iv, 20 mg/kg, AUC0-t, 20 mg/kg IV, 0–1440 min) was 84.5 µg·h/mL, the Kp ([1]; BALB/c, mouse, tumor (CT26), intravenous, 20 mg/kg) was 8.68 and the AUC(0-inf) [1, 24] was 140 µg·h/mL. The Cmax [1, 24] was 13100 ng/mL, the Tmax [1, 24] was 60 min and the AUC(0-t) ([1]; BALB/c, mouse, tumor (CT26), iv, 20 mg/kg, AUC0-t, 20 mg/kg IV, 0–1440 min) was 124 µg·h/mL. The Cmax ([1]; Plasma, 20 mg/kg IV, observed, mean (SD)) was 13.3 (4.91) μg/mL, the “AUC0-∞” value ([1]; plasma, 20 mg/kg IV) was 906 µg·min/mL and the Tmax ([1]; plasma, 20 mg/kg IV) was 5 min. For the same compound, the AUC0-t/dose [1, 25] was 42.7, the “AUC0-∞ /dose” value [1, 25] was 45.3 and the “AUC0–360/dose” value [1, 25] was 29.6. The AUCextrap [1, 25] was 5.75%, the Tlast [1, 25] was 1440 min and the “0–24 h feces” value [1, 26] was 4.13 % dose. For the same compound, the “0–24 h urine” value [1, 26] was 48.4 % dose, the fraction unbound at 24 h, 300 ng/mL [2] was 0.028 and the fraction unbound at 24 h, 100000 ng/mL [2] was 0.0427. For the same compound, the “dose up to which plasma PK is dose-proportionate” value [3] was “up to 240 mg/m^2”, the efflux transporter substrate [4] was “substrate” and the efflux transporter substrate [5] was “substrate”. For the same compound, the clinically associated toxicities [6] was “bone marrow toxicities including neutropenia, thrombocytopenia, leukocytopenia, lymphocytopenia, and anemia”.
